Reference: ChEMBL document CHEMBL4190366, “Discovery and synthesis of novel Wogonin derivatives with potent antitumor activity in vitro” (Eur J Med Chem, 2017)
Calls of active or inactive are those of the source. No cut-off for these calls is given here.

Columns and labels:
[1] = test system: A549; experiment: Cytotoxicity in human A549 cells assessed as reduction in cell viability incubated for 72 hrs by MTT assay; settings: A549, 72 h
[2] = test system: HepG2; experiment: Cytotoxicity in human HepG2 cells assessed as reduction in cell viability incubated for 72 hrs by MTT assay; assay type: functional, cell-based; settings: HepG2, 72 h
Method in brief: (§1)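 Cells pre-incubated 24 h at 37 °C, 5% CO2, then exposed to a range of compound concentrations for 72 h. Viability read as mitochondrial MTT-to-formazan conversion, absorbance at 570 nm.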

[3] = test system: B16; experiment: Cytotoxicity in mouse B16 cells assessed as reduction in cell viability incubated for 72 hrs by MTT assay; assay type: functional, cell-based; settings: B16, 72 h; method in brief: as §1
[4] = test system: MCF7; experiment: Cytotoxicity in human MCF7 cells assessed as reduction in cell viability incubated for 72 hrs by MTT assay; assay type: functional, cell-based; settings: MCF7, 72 h; method in brief: as §1
[5] = test system: HepG2; experiment: Induction of apoptosis in human HepG2 cells assessed as apoptosis level at 6 uM incubated for 24 hrs by FITC-labelled Annexin V/PI staining based flow cytometry (reference value: 3.4%); assay type: functional
Method in brief: (§2)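 HepG2 treated 24 h with 2, 4 or 6 µM; 0.1% DMSO vehicle control. Stained with FITC-Annexin V/PI and analysed by flow cytometry 10-15 min after staining. Annexin V+/PI- counted as early/median apoptotic, Annexin V+/PI+ as late apoptotic.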

[6] = test system: HepG2; experiment: Induction of apoptosis in human HepG2 cells assessed as apoptosis level at 2 to 4 uM incubated for 24 hrs by FITC-labelled Annexin V/PI staining based flow cytometry; assay type: functional, cell-based; method in brief: as §2
[7] = test system: HepG2; experiment: Induction of ROS generation in human HepG2 cells at 2 to 6 uM incubated for 24 hrs by DCFH-DA staining based flow cytometry; assay type: functional, cell-based
Method in brief: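 HepG2 seeded at 6×10^4 cells/well and grown 24 h, then treated 24 h with 2, 4 or 6 µM. Washed with PBS and serum-free medium, loaded with serum-free DCFH-DA 30 min at 37 °C, washed twice cold. Fluorescence read by flow cytometry at 488/525 nm. Mean ± SEM, n = 3.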

[8] = test system: HepG2; experiment: Induction of apoptosis in human HepG2 cells assessed as apoptosis level incubated for 24 hrs by FITC-labelled Annexin V/PI staining based flow cytometry; assay type: functional, cell-based; method in brief: as §2

**Q.** How did the IC50 [1] turn out when `COc1c(OCCCCN2CCN(C)CC2)cc(O)c2c(=O)cc(-c3ccc(Cl)cc3)oc12` was run?
**A.** Its IC50 is 1.43 µM.

**Q.** What about the IC50 [2] of the same molecule?
**A.** The IC50 was 3.75 µM.

**Q.** And the IC50 [3]?
**A.** Its IC50 is 2.09 µM.

**Q.** And the IC50 [4]?
**A.** The IC50 was 3.21 µM.

**Q.** Which results are given for `COc1ccccc1-c1cc(=O)c2c(O)cc(OCCCCN3CCN(C)CC3)c(OC)c2o1`?
**A.** IC50 [1]: 6.79 µM; IC50 [2]: 2.33 µM; IC50 [3]: 9.3 µM; IC50 [4]: 5.43 µM

**Q.** With `CN(C)CCCCOc1c(OCc2ccccc2)cc(O)c2c(=O)cc(-c3ccccc3)oc12` as the molecule, how does the IC50 [1] read?
**A.** The IC50 was 1.09 µM.

**Q.** What about the IC50 [2] of the same molecule?
**A.** Its IC50 is 2.09 µM.

**Q.** And the IC50 [3]?
**A.** Its IC50 is 3.22 µM.

**Q.** And the IC50 [4]?
**A.** Its IC50 is 3.21 µM.

**Q.** For `CN1CCN(CCOc2c(OCc3ccccc3)cc(O)c3c(=O)cc(-c4ccccc4)oc23)CC1`, which IC50 [1] is on record?
**A.** Its IC50 is 4.41 µM.

**Q.** And the IC50 [2]?
**A.** Its IC50 is 2.89 µM.

**Q.** And the IC50 [3]?
**A.** Its IC50 is 4.37 µM.

**Q.** What about the IC50 [4] of the same molecule?
**A.** The IC50 was 4.43 µM.

**Q.** Which IC50 [1] does the source give for `CN1CCN(CCCCOc2c(OCc3cccs3)cc(O)c3c(=O)cc(-c4ccccc4)oc23)CC1` here?
**A.** Its IC50 is 2.1 µM.

**Q.** And the IC50 [2]?
**A.** Its IC50 is 4.56 µM.

**Q.** What about the IC50 [3] of the same molecule?
**A.** Its IC50 is 2.12 µM.

**Q.** What about the IC50 [4] of the same molecule?
**A.** Its IC50 is 3.18 µM.

**Q.** `CN(C)CCCOc1c(OCc2ccccc2)cc(O)c2c(=O)cc(-c3ccccc3)oc12` was tested. Which IC50 [1] did it give?
**A.** The IC50 was 2.91 µM.

**Q.** What about the IC50 [2] of the same molecule?
**A.** Its IC50 is 4.95 µM.

**Q.** What about the IC50 [3] of the same molecule?
**A.** The IC50 was 5.42 µM.

**Q.** And the IC50 [4]?
**A.** The IC50 was 3.21 µM.

**Q.** Which results are given for `CN1CCN(CCCCOc2c(OCc3nc4ccccc4s3)cc(O)c3c(=O)cc(-c4ccccc4)oc23)CC1`?
**A.** IC50 [1]: 1.06 µM; IC50 [2]: 5.44 µM; IC50 [3]: 2.78 µM; IC50 [4]: 4.85 µM

**Q.** How did the IC50 [1] turn out when `O=c1cc(-c2ccccc2)oc2c(OCCN(CCO)CCO)c(OCc3ccccc3)cc(O)c12` was run?
**A.** Its IC50 is 6.4 µM.

**Q.** What about the IC50 [2] of the same molecule?
**A.** Its IC50 is 3.17 µM.

**Q.** What about the IC50 [3] of the same molecule?
**A.** The IC50 was 3.69 µM.

**Q.** What about the IC50 [4] of the same molecule?
**A.** Its IC50 is 6.07 µM.

**Q.** How did the IC50 [1] turn out when `COc1c(OCCCCN2CCN(C)CC2)cc(O)c2c(=O)cc(-c3ccc(C)cc3)oc12` was run?
**A.** The IC50 was 3.81 µM.

**Q.** And the IC50 [2]?
**A.** The IC50 was 1 µM.

**Q.** What about the IC50 [3] of the same molecule?
**A.** Its IC50 is 5.43 µM.

**Q.** What about the IC50 [4] of the same molecule?
**A.** Its IC50 is 4.02 µM.

**Q.** What does the source list for `CN1CCN(CCCCOc2c(OCc3ccccc3)cc(O)c3c(=O)cc(-c4ccccc4)oc23)CC1`?
**A.** Activity [5]: 20.7%; IC50 [1]: 2.91 µM; IC50 [2]: 1.5 µM; Activity [6]: inactive; Activity [7]: Dose-dependent effect; IC50 [3]: 2.37 µM; Activity [8]: Dose-dependent effect; IC50 [4]: 2.93 µM

**Q.** With `CN1CCN(CCCCOc2c(OCc3nc4ccccc4o3)cc(O)c3c(=O)cc(-c4ccccc4)oc23)CC1` as the molecule, how does the IC50 [1] read?
**A.** Its IC50 is 3.87 µM.

**Q.** What about the IC50 [2] of the same molecule?
**A.** The IC50 was 4.11 µM.

**Q.** What about the IC50 [3] of the same molecule?
**A.** Its IC50 is 2.08 µM.

**Q.** And the IC50 [4]?
**A.** Its IC50 is 4.98 µM.

**Q.** How did the IC50 [1] turn out when `COc1c(O)cc(O)c2c(=O)cc(-c3ccccc3)oc12` [WOGONIN] was run?
**A.** The IC50 was 20.1 µM.

**Q.** And the IC50 [2]?
**A.** Its IC50 is 19.5 µM.

**Q.** What about the IC50 [3] of the same molecule?
**A.** Its IC50 is 26.4 µM.

**Q.** What about the IC50 [4] of the same molecule?
**A.** Its IC50 is 28 µM.

**Q.** With `O=c1cc(-c2ccccc2)oc2c(OCCCCN3CCOCC3)c(OCc3ccccc3)cc(O)c12` as the molecule, how does the IC50 [1] read?
**A.** The IC50 was 6.6 µM.

**Q.** What about the IC50 [2] of the same molecule?
**A.** The IC50 was 3.29 µM.

**Q.** What about the IC50 [3] of the same molecule?
**A.** Its IC50 is 5.41 µM.

**Q.** What about the IC50 [4] of the same molecule?
**A.** The IC50 was 9.9 µM.

**Q.** With `COc1ccc(-c2cc(=O)c3c(O)cc(OCCCCN4CCN(C)CC4)c(OC)c3o2)cc1` as the molecule, how does the IC50 [1] read?
**A.** Its IC50 is 2.32 µM.

**Q.** And the IC50 [2]?
**A.** The IC50 was 4.2 µM.

**Q.** And the IC50 [3]?
**A.** Its IC50 is 4.1 µM.

**Q.** What about the IC50 [4] of the same molecule?
**A.** The IC50 was 3.98 µM.

**Q.** Which IC50 [1] does the source give for `O=c1cc(-c2ccccc2)oc2c(OCCCCN(CCO)CCO)c(OCc3ccccc3)cc(O)c12` here?
**A.** The IC50 was 4.35 µM.

**Q.** And the IC50 [2]?
**A.** The IC50 was 3.14 µM.

**Q.** And the IC50 [3]?
**A.** The IC50 was 3.76 µM.

**Q.** What about the IC50 [4] of the same molecule?
**A.** The IC50 was 1.09 µM.

**Q.** What does the source list for `O=c1[nH]cc(F)c(=O)[nH]1` [FLUOROURACIL]?
**A.** IC50 [3]: 1.19 µM; IC50 [4]: 14.7 µM
